In ChEMBL document CHEMBL1149808, “Cyclic nucleotide phosphodiesterase type 4 inhibitors: evaluation of pyrazolo[1,5-a]-1,3,5-triazine ring system as an adenine bioisostere” (Eur J Med Chem, 2008) one finds IC50, inhibition and Activity data, which are given here for 28 compounds.

The nature of assay [1]: Inhibition of PDE4. In outline:
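PDE4 from bovine aorta media layer; [³H]-cAMP hydrolysis, two-step assay, with 1 mM EGTA and cGMP 50 added to suppress PDE3, 50 mM Tris-HCl pH 7.5, 2 mM magnesium acetate, 1 mg/mL BSA, 1% DMSO. IC50 by regression over concentration-response data, mean of three runs.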

A short description of assay [2]: Inhibition of PDE3 at 10 uM. In outline: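 Bovine aortic media PDE3, two-step assay with [³H]-cAMP plus 1 mM EGTA in Tris-HCl 50 mM pH 7.5, 2 mM Mg acetate, BSA 1 mg/mL; rolipram 50 present to block PDE4 contamination. DMSO 1% final.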
Assay [3] has as its target T1, cGMP-dependent 3',5'-cyclic phosphodiesterase (Bos taurus) (UniProt P14099).
T1 sequence (whole entry): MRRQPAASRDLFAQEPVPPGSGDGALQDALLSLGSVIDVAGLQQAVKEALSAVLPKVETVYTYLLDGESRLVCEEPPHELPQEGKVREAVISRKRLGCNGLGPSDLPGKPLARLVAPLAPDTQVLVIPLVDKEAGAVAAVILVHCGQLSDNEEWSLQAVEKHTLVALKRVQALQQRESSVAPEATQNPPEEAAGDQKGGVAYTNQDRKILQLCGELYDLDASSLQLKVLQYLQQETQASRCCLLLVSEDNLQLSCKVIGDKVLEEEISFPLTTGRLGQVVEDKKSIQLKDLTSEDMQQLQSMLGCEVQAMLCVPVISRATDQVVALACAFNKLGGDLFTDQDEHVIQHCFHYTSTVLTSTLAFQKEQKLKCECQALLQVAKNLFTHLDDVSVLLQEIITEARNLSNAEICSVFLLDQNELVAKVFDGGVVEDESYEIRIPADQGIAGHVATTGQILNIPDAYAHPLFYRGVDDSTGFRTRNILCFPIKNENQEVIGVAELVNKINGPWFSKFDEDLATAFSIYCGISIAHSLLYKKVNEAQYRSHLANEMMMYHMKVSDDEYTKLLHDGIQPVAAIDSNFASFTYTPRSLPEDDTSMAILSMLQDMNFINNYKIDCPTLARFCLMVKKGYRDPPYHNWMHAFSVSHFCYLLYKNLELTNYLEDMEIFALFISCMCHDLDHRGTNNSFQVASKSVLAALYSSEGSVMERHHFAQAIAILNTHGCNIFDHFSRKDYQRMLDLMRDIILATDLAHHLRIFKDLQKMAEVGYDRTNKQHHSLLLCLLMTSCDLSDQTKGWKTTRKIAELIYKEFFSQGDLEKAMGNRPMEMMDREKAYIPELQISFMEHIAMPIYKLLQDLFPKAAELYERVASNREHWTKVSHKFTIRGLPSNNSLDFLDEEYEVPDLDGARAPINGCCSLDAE
Nature of the assay: Inhibition of bovine aorta PDE2 at 10 uM in presence of cGMP. The procedure, abridged:
(§1)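 PDE2 isolated from cultured bovine aortic endothelial cells; two-step assay using [³H]-cAMP plus 1 mM EGTA in 50 mM Tris-HCl pH 7.5, 2 mM magnesium acetate, 1 mg/mL BSA; activated state with 5 cGMP. DMSO 1% final; IC50 by regression from concentration-response curves, three determinations.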

Assay [4] in a line: Inhibition of PDE5 at 10 uM. The procedure, abridged:
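Bovine aortic media PDE5 measured as [³H]-cGMP hydrolysis in two-step assay with 1 mM EGTA, 50 mM Tris-HCl pH 7.5, 2 mM magnesium acetate, 1 mg/mL BSA; inhibitor in DMSO, 1% final.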

Assay [5] can be described thus: Inhibition of PDE1 at 10 uM in absence of calmodulin.
Assay [6] deals with T1, cGMP-dependent 3',5'-cyclic phosphodiesterase (Bos taurus). Nature of the assay: Inhibition of bovine aorta PDE2 at 10 uM in absence of cGMP.
Assay [7] can be described thus: Inhibition of PDE1 at 10 uM in presence of calmodulin. In outline:
(§2)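 PDE1 purified from bovine aorta media layer; two-step radioassay with [³H]-cGMP substrate in 50 mM Tris-HCl pH 7.5, 2 mM magnesium acetate, 1 mg/mL BSA. Calmodulin-activated state: 18 nM calmodulin plus 10 mM CaCl₂. Inhibitors from DMSO, 1% final. IC50 by regression from concentration-response curves, mean of three determinations.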

For assay [8], the system named is PBMC. Nature of the assay: Antiinflammatory activity in human PBMC assessed as inhibition of LPS-stimulated TNFalpha release after 24 hrs by trypan blue exclusion test. The format is functional, cell-based. To be noted: in the assay text read “ELISA” for “trypan blue exclusion test”. In outline:
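Human PBMCs from density-gradient interface, washed in HBSS-CMF, 2 × 10⁶ cells/mL, exposed to drug 10^-8 to 10^-5 M with or without Salmonella abortus equi LPS, 24 h, 37 °C, 5% CO₂. Supernatants stored at -80 °C, then TNFα measured by two-site ELISA (OD 450 nm, o-phenylenediamine), interpolated on standard curve by four-parameter logistics; viability by Trypan blue exclusion.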
(In general: An ELISA detects its analyte on a solid surface through an enzyme-linked reagent.)

The target in assay [9] is T2, cGMP-dependent 3',5'-cyclic phosphodiesterase (Bos taurus, UniProt P14099).
T2 sequence (P14099 whole entry): T1 sequence (whole entry)
Nature of the assay: Inhibition of bovine aorta PDE2 in presence of cGMP. The procedure, abridged: as §1

Assay [10] in a line: Inhibition of PDE1 in presence of calmodulin. In outline:
as §2

Each structure is given as a SMILES string.

By IC50 is commonly meant the concentration needed to halve the response being measured. For the compound `CC#Cc1cnn2c(NC)nc(C)nc12`, the IC50 in assay [1] was 6400 nM.
What is called inhibition is how much of the control response was suppressed. `CCCc1nc(NC)n2ncc(Cc3ccccc3)c2n1` showed an IC50 in assay [1] of 48 nM. Further, the inhibition in assay [2] amounted to 10%; in assay [3], 20%; in [4] it was 16%; in [5], 24%; in assay [6], 20%; in assay [7], 25%.
For the compound `CCCc1nc(NC)c2ncn(Cc3ccccc3OC)c2n1`, half-maximal inhibition in [1] (IC50) was put at 7 nM.
With `CCCC#Cc1cnn2c(NC)nc(C)nc12`, the IC50 in assay [1] came to 410 nM.
In assay [1], `CNc1nc(C)nc2c(-c3cccs3)cnn12` returned an IC50 of 2400 nM.
The compound `CNc1nc(C(F)(F)F)nc2c(Cc3ccccc3OC)cnn12` yielded an IC50 in assay [1] of 11 nM. Further, the inhibition in assay [2] was determined as 24%; in assay [4], 74%; in assay [5], 20%; in assay [6] it was 16%. The Activity entry in assay [8] was “Dose-dependent effect”.
On to `CNc1nc(C)nc2c(Cc3cccs3)cnn12`, for which the IC50 in assay [1] turned out to be 70 nM.
In assay [1], `CCC(O)c1cnn2c(NC)nc(C)nc12` (stereo not given) had an IC50 of 4800 nM.
On to `CNc1nc(C)nc2c(-c3cccc(C(F)(F)F)c3)cnn12`, for which, in assay [1], the IC50 came out at 130 nM.
Same read-out and setting: for `CCCc1nc(NC)c2ncn(Cc3ccccc3)c2n1` the value was 88 nM; for `CNc1nc(C)nc2c1ncn2Cc1ccccc1`, 280 nM.
In turn, `CNc1nc(C)nc2c(Cc3ccco3)cnn12` showed an IC50 in assay [1] of 100 nM.
Compound `CNc1nc(C)nc2c(Cc3ccoc3)cnn12` came in with an IC50 in assay [1] of 78 nM.
The compound `CCCc1nc(NC)n2ncc(Cc3ccccc3OC)c2n1` gave an IC50 in assay [1] of 13 nM. Also, the inhibition in assay [2] amounted to 16%; in assay [3] it was 31%; in assay [4], 38%; in [5], 27%; in assay [6] it was 19%; in assay [7], 35%. Moreover, the Activity result in [8] is “Dose-dependent effect”.
For `CNc1nc(C)nc2c(-c3cccc(C(C)=O)c3)cnn12`, half-maximal inhibition in assay [1] (IC50) required 540 nM.
As for `CNc1nc(C)nc2c(-c3cc4ccccc4o3)cnn12`, the IC50 in assay [1] was 6200 nM.
In assay [1], `CNc1nc(C)nc2c(Cc3ccc4ccccc4c3)cnn12` returned an IC50 of 270 nM.
Compound `CNc1nc(C)nc2c1ncn2Cc1ccccc1OC` yielded an IC50 in [1] of 61 nM.
In the case of `CNc1nc(C(F)(F)F)nc2c(Cc3ccccc3)cnn12`, 77 nM corresponded to half-maximal inhibition in [1] (IC50). The Activity entry in [8] is “Dose-dependent effect”.
In assay [1], `CNc1nc(C)nc2c(-c3cccc([N+](=O)[O-])c3)cnn12` came in with an IC50 of 1200 nM.
Consider `CNc1nc(C)nc2c(-c3ccco3)cnn12`, for which the IC50 in assay [1] stood at 3100 nM.
Still for that read-out and setting: for `CNc1nc(C(F)(F)F)nc2c1ncn2Cc1ccccc1OC` the value was 1.4 nM.
As to `CNc1nc(C)nc2c(-c3ccccc3)cnn12`, it took 270 nM to reach half-maximal inhibition in assay [1] (IC50). The inhibition in assay [2] was determined as 2.7%; in assay [3], 11%; in assay [4] it was 11%; in assay [5], 21%; in [6] it was 3.6%; in [7], 20%.
Take `CNc1nc(C)nc2c(-c3cccc4ccccc34)cnn12`: the IC50 in assay [1] came out at 210 nM.
Regarding `CNc1nc(C)nc2c(C(=O)c3ccccc3)cnn12`, the IC50 in assay [1] was found to be 120 nM. Moreover, the inhibition in assay [2] worked out at 11%; in assay [3], 17%; in assay [4], 8%; in assay [5] it was 16%; in assay [6], 15%; in assay [7], 29%.
Consider `CNc1nc(C)nc2c(-c3ccccc3Cl)cnn12`, for which, in assay [1], the IC50 stood at 2900 nM.
For the compound `CNc1nc(C)nc2c(Cc3ccccc3)cnn12`, the IC50 in assay [1] came out at 98 nM; in assay [9], 56000 nM; in assay [10], 14000 nM. The inhibition in assay [2] turned out to be 8.6%; in assay [4] it was 33%; in [5], 37%; in assay [6], 19%.
The compound `CNc1nc(C)nc2c(-c3cc4ccccc4s3)cnn12` gave an IC50 in assay [1] of 3500 nM.
